This is an account of results in ChEMBL document CHEMBL2057089, “Design and synthesis of novel p38α MAP kinase inhibitors: discovery of pyrazole-benzyl ureas bearing 2-molpholinopyrimidine moiety” (Bioorg Med Chem Lett, 2012).

Data set [1] deals with Mus musculus. As to the kind of experiment: Antiinflammatory activity in BALB/c mouse model of endotoxic shock assessed as inhibition of LPS-induced TNFalpha production at 50 mg/kg, po administered 30 mins before LPS challenge measured after 60 mins by ELISA. It is filed as functional. In outline: (§1)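 Male BALB/c mice, 8 weeks old, were dosed orally at 10 mL/kg. Controls received vehicle (27% hydroxypropyl-β-cyclodextrin, 10 mL/kg). LPS (1 mg/kg) was injected i.p. 30 min after dosing. Blood was taken 60 min after LPS, and serum was separated for TNF-α measurement.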
Background: ELISA stands for enzyme-linked immunosorbent assay.

Data set [2] can be described thus: Antiinflammatory activity in human whole blood cells assessed as inhibition of LPS-induced TNFalpha production after 4 hrs by time-resolved fluorescence assay. The data set is classed as functional, cell-based. In outline: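 Freshly drawn heparinized human whole blood was given compound diluted in human serum AB and preincubated 1 h at 37 °C. It was then stimulated with LPS (200 ng/mL, E. coli O111:B4) for 4 h at 37 °C. Supernatant TNF-α was read by homogeneous time-resolved fluorescence.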

Data set [3] deals with Mitogen-activated protein kinase 14 (Homo sapiens, UniProt Q16539). The data set is described as follows: Inhibition of human recombinant P38alpha-mediated ATF2 phosphorylation after 1 hr.
In data set [4] the test system is Mus musculus. The data set is described as follows: Hepatotoxicity in Crlj:CD1(ICR) mouse assessed as change in plasma AST level at 500 to 1000 mg/kg, po administered for 5 consecutive days measured 24 hrs post final dosing. It is filed as toxicity, organism-based. Set-up: dose 500-1000 mg/kg, route oral. The note with it: in vivo.
Data set [5] deals with Mus musculus. As to the kind of experiment: Hepatotoxicity in Crlj:CD1(ICR) mouse assessed as change in plasma direct bilirubin level at 500 to 1000 mg/kg, po administered for 5 consecutive days measured 24 hrs post final dosing. As to conditions: in vivo. It is filed as toxicity, organism-based. Details: dose 500-1000 mg/kg, route oral.
Data set [6] relates to Mus musculus. As to the kind of experiment: Hepatotoxicity in Crlj:CD1(ICR) mouse assessed as change in plasma total bilirubin level at 500 to 1000 mg/kg, po administered for 5 consecutive days measured 24 hrs post final dosing. Set-up: dose 500-1000 mg/kg, route oral. The note with it: in vivo. It is filed as toxicity, organism-based.
Data set [7] has as its system Mus musculus. The data set is described as follows: Hepatotoxicity in Crlj:CD1(ICR) mouse assessed as change in plasma AST level at 2000 mg/kg, po administered for 5 consecutive days measured 24 hrs post final dosing (reference value: 45 +/- 11 U/L). Set-up: dose 2000 mg/kg, route oral. The note with it: in vivo. It is filed as toxicity, organism-based.
Data set [8] deals with Mus musculus. As to the kind of experiment: Hepatotoxicity in Crlj:CD1(ICR) mouse assessed as change in plasma ALT level at 2000 mg/kg, po administered for 5 consecutive days measured 24 hrs post final dosing (reference value: 24 +/- 4 U/L). It is filed as toxicity, organism-based. Details: dose 2000 mg/kg, route oral. The note with it: in vivo.
The test system of data set [9] is Mus musculus. As to the kind of experiment: Antiinflammatory activity in po dosed BALB/c mouse model of endotoxic shock assessed as inhibition of LPS-induced TNFalpha production administered 30 mins before LPS challenge measured after 60 mins by ELISA.
Data set [10] concerns Mus musculus. The data set is described as follows: Hepatotoxicity in Crlj:CD1(ICR) mouse assessed as change in plasma AST level at 1000 mg/kg, po administered for 5 consecutive days measured 24 hrs post final dosing (reference value: 45 +/- 11 U/L). It is filed as toxicity, organism-based. Details: dose 1000 mg/kg, route oral. The note with it: in vivo.
Data set [11] deals with Mus musculus. The data set is described as follows: Hepatotoxicity in Crlj:CD1(ICR) mouse assessed as change in plasma ALT level at 500 mg/kg, po administered for 5 consecutive days measured 24 hrs post final dosing (reference value: 24 +/- 4 U/L). It is filed as toxicity, organism-based. Set-up: dose 500 mg/kg, route oral. The note with it: in vivo.
Data set [12] relates to Mus musculus. As to the kind of experiment: Hepatotoxicity in Crlj:CD1(ICR) mouse assessed as change in plasma ALT level at 1000 mg/kg, po administered for 5 consecutive days measured 24 hrs post final dosing (reference value: 24 +/- 4 U/L). Set-up: dose 1000 mg/kg, route oral. The note with it: in vivo. The data set is classed as toxicity, organism-based.
For data set [13], the system named is Mus musculus. As to the kind of experiment: Hepatotoxicity in Crlj:CD1(ICR) mouse assessed as change in plasma AST level at 500 mg/kg, po administered for 5 consecutive days measured 24 hrs post final dosing (reference value: 45 +/- 11 U/L). The data set is classed as toxicity, organism-based. Set-up: dose 500 mg/kg, route oral. As to conditions: in vivo.
Data set [14] deals with Mus musculus. The data set is described as follows: Antiinflammatory activity in BALB/c mouse model of endotoxic shock assessed as inhibition of LPS-induced TNFalpha production at 100 mg/kg, po administered 30 mins before LPS challenge measured after 60 mins by ELISA. The data set is classed as functional. The essentials:
as §1

Sequence of Mitogen-activated protein kinase 14 (Q16539 whole entry): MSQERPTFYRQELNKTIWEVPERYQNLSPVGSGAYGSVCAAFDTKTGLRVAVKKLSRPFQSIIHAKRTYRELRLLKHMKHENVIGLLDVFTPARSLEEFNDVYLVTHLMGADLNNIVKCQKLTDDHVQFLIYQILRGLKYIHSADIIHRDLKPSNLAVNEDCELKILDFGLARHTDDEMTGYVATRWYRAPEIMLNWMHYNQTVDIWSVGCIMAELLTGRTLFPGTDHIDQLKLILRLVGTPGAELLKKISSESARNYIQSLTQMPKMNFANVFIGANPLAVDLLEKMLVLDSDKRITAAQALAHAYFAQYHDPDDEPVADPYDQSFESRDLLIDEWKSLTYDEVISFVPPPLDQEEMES

One may read the inhibition in vivo as the relative decrease from the control value, in per cent. By IC50 is commonly meant the concentration at which inhibition is half-maximal. `Cc1ccc(-n2nc(C(C)(C)C)cc2NC(=O)NCc2ccccc2Oc2ccnc(N3CCOCC3)n2)cc1`: in the data set with Mus musculus [1], the inhibition in vivo at 50 mg/kg came out at 65%. For the same molecule, the values for the IC50 in [2] and in data set [3] were 720 nM and 12 nM, respectively.
With `Cc1ccc(-n2nc(C(C)(C)C)cc2NC(=O)NCc2cc(F)cc(F)c2Oc2ccnc(N3CCOCC3)n2)cc1`, the IC50 is 48 nM in data set [2] and 3 nM in [3].
`Cc1ccc(-n2nc(C(C)(C)C)cc2NC(=O)Nc2ccc(OCCN3CCOCC3)c3ccccc23)cc1` [DORAMAPIMOD]: the Activity entry with Mus musculus [4], in the data set on Mus musculus [5] and in the data set on Mus musculus [6] was “Toxic” each time. Also, the inhibition in vivo at 50 mg/kg in the data set on Mus musculus [1] turned out to be 82%. Also, the IC50 in data set [2] was determined as 600 nM.
The ED50 is the dose that gives a 50% effect, or the effect in half of the subjects. In the case of `Cc1ccc(-n2nc(C(C)(C)C)cc2NC(=O)NCc2cc(F)ccc2Oc2ccnc(N3CCOCC3)n2)cc1`, the Activity with Mus musculus [7] came out at 46 U/L; with Mus musculus [8], 28 U/L; with Mus musculus [10] it was 47 U/L; in the data set on Mus musculus [11], 26 U/L; with Mus musculus [12], 32 U/L; in the data set with Mus musculus [13] it was 42 U/L. Further, the ED50 with Mus musculus [9] stood at 16 mg/kg. The inhibition in vivo at 50 mg/kg with Mus musculus [1] was determined as 84%. The IC50 in [2] is 230 nM; in [3], 4 nM.
With `Cc1ccc(-n2nc(C(C)(C)C)cc2NC(=O)NCc2cc(C(F)(F)F)ccc2Oc2ccnc(N3CCOCC3)n2)cc1`, the IC50 in [2] is over 10000 nM; in [3], 35 nM.
For `Cc1ccc(-n2nc(C(C)(C)C)cc2NC(=O)NCc2cc(F)cc(Cl)c2Oc2ccnc(N3CCOCC3)n2)cc1`, in that order: 110 nM and 11 nM.
As to `Cc1ccc(-n2nc(C(C)(C)C)cc2NC(=O)NCc2cc(Cl)ccc2Oc2ccnc(N3CCOCC3)n2)cc1`, the inhibition in vivo at 100 mg/kg in the data set on Mus musculus [14] was found to be 81%. The IC50 in [2] was 190 nM; in [3], 5 nM.
Consider `Cc1ccc(-n2nc(C(C)(C)C)cc2NC(=O)NCc2cc(C)ccc2Oc2ccnc(N3CCOCC3)n2)cc1`, for which the IC50 in data set [2] is 970 nM; in data set [3], 13 nM.
For `Cc1ccc(-n2nc(C(C)(C)C)cc2NC(=O)NCc2cc(F)cc(C)c2Oc2ccnc(N3CCOCC3)n2)cc1`, in data set [3], the IC50 amounted to 14 nM.
Still for that read-out and setting: as for `Cc1ccc(-n2nc(C(C)(C)C)cc2NC(=O)NCc2ccccc2Oc2ccnc(N3CCCCC3)n2)cc1`, the figure is 13 nM; as for `Cc1ccc(-n2nc(C(C)(C)C)cc2NC(=O)NCc2ccccc2O)cc1`, 1500 nM; as for `Cc1ccc(-n2nc(C(C)(C)C)cc2NC(=O)NCc2ccccc2Oc2ccnc(Cl)n2)cc1`, 20 nM.
